# This is one part of a sample in which hits are shown more often than they occur.
# UPR CHOP act: activators of apoptotic CHOP UPR arm, primary screen, cell-based, CHO-CHOP luciferase reporter, luminescence, uHTS. 330,000 compounds, 0.34% hits. UPR activation; percent of tunicamycin response over DMSO baseline. AID 449763, 2010. activation, % at 10 µM;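 active = at 10 µM dose, activation of 40% or more, normalized to positive control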;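 also: 100% = tunicamycin at 10 µg/mL and 0% = DMSO alone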
#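 Test system: CHO CHOP reporter cells. Input: 500 CHO-CHOP cells per well. Medium: F12 with 10% FBS. Technique: luciferase luminescence. Measure: percent activation relative to tunicamycin control. Dosing: 10 µM compound, 0.5% DMSO. Timing: 16-18 h cell attachment, then 6 h compound exposure, 37 °C.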
# hiPSC survival: enhancers of single-cell hiPSC survival, primary screen, ATPlite luminescence; 100% = ROCK inhibitor wells, 0% = DMSO; survival enhancement, % at 20 µM; 360,000 compounds, 0.044% hits; AID 602274, 2012; in the data active = survival enhancement above about 18%;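 also: cells exposed to compounds for 16 hours before the ATP read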
# XBP1 UPR activ: activators of adaptive XBP1 UPR arm, primary screen, cell-based, CHO-XBP1 luciferase reporter, luminescence, uHTS; IRE1-XBP1 UPR activation; percent of tunicamycin response, DMSO as zero; activation, % at 20 µM; 330,000 compounds, 0.33% hits; AID 463104, 2010;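 active = versus positive control, 20 µM dose yields 30% or more activation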;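 also: 100% = tunicamycin at 10 µg/mL and 0% = DMSO only wells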
#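 incubation = overnight seeding at 37 °C, 6 h compound treatment at 37 °C | assay system = CHO-XBP1 cells stably carrying IRE1-XBP1-driven luciferase reporter | input = 1000 cells per well | detection = luciferase luminescence | dosing = single point, 20 µM final compound, 1% DMSO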
# CHOP inh: inhibitors of CHOP promoter induction, primary screen, cell-based, unfolded protein response, luciferase reporter | AID 2732, 2010 | 220,000 compounds, 3.8% hits | inhibition, % at 10 µM | CHO-K1 CHOP-promoter luciferase, tunicamycin-induced, 15-18 h;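 active = compounds that reduced the stress-induced luciferase reporter signal by more than about 70% of percent inhibition, limit read from the data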;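 also: 0% = tunicamycin plus vehicle and 100% = wells without tunicamycin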
# H9c2 protect: cardioprotection against H2O2-induced cell death, primary screen, uHTS, H9c2 cells, ATPLite luminescence; AID 588492, 2011; protection from H2O2 cell death, % at 20 µM; 360,000 compounds, 0.63% hits; H9c2 cardiomyocytes, H2O2 injury protection, 2 h;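 active = compounds giving at least 50% protection of heart cells from peroxide-induced death in the single-dose screen, raw or plate-pattern-corrected value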;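 also: 0% = DMSO wells with peroxide and 100% = DMSO wells without peroxide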
# CHOP inh conf: retest of CHOP induction inhibitors, confirmation, cell-based. shares compounds with CHOP inh. CHO-CHOP promoter luciferase reporter, tunicamycin-induced, luminescence. inhibition, % at 10 µM. 2,100 compounds, 45% hits;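 active = mean of three repeat readings of reporter signal inhibition above a set limit, cut at about 70% in these data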;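 also: 0% = tunicamycin plus vehicle and 100% = wells lacking tunicamycin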
# UPR CHOP confirm: activators of apoptotic CHOP UPR arm, confirmation, cell-based, CHO-CHOP luciferase reporter, single concentration; 1,000 compounds, 64% hits; shares compounds with UPR CHOP act; CHO-CHOP cells, CHOP-luciferase reporter luminescence; percent of tunicamycin response, DMSO as zero; activation, % at 10 µM; in the data active = activation above about 33%;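 also: 0% = DMSO wells and 100% = tunicamycin 10 µg/mL wells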
# XBP1 UPR conf: IRE1-XBP1 UPR arm activators, confirmation, cell-based, CHO-XBP1 luciferase reporter, luminescence, single concentration; shares compounds with XBP1 UPR activ; activation, % at 20 µM; 1,000 compounds, 63% hits; AID 485299, 2010;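 active = reporter signal at least 30% of the positive control's activation in two or more of four replicate wells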;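 also: plate controls were DMSO negative control for no effect and tunicamycin 10 µg/mL positive control for full effect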
# * marks the source's active call; other numbers are inactive results; nt = no result shown.
SMILES,UPR CHOP act,hiPSC survival,XBP1 UPR activ,CHOP inh,H9c2 protect,CHOP inh conf,XBP1 UPR conf,others
CCOC(=O)c1ccc(N2C(=O)C=CC2=O)cc1,47*,-2,-4,112*,-14,-37,nt,UPR CHOP confirm=33*
COc1ccccc1N1CCN(Cc2ccc(O)c3ncccc23)CC1,113*,-1,18,102*,37,-66,nt,UPR CHOP confirm=97*
Cc1cccc(NC(=O)/C(C#N)=C/c2cn(CC(=O)NCc3ccco3)c3ccccc23)c1C,1,-1,57*,109*,7,90*,168*,
CC(C)(C)C(=O)NC(=S)NNC(=O)C(c1ccccc1)c1ccccc1,12,0,43*,106*,1,121*,48*,
CC(=O)N(C1=C(Cl)C(=O)c2ccccc2C1=O)C1CCCCC1,53*,0,-1,102*,-19,113*,nt,UPR CHOP confirm=-9
O=C(Cc1cccc(C(F)(F)F)c1)NCc1cccc(Cl)c1,1,2,0,24,4,nt,nt,
COc1cccc(C(=O)NCC[N+](C)(C)C)c1,nt,-1,nt,nt,nt,nt,nt,
CCOc1ccc2nc(NC3=NC(c4ccc(OC)cc4)CC(=O)N3)nc(C)c2c1 (stereo not given),30,0,133*,106*,-16,-33,167*,
CSc1cc(-c2ccc(Cl)cc2)n(Cc2ccccc2)c(=O)c1C#N,44*,-1,32*,101*,-14,29,25,UPR CHOP confirm=20
Cc1cc(Nc2cccc([N+](=O)[O-])c2)n2c(nc3ccccc32)c1C#N,18,-1,37*,103*,-24,87*,12,
O=C(Nc1ccc2c(c1)OCCO2)C(c1ccnc2ccccc12)N1CCC(Cc2ccccc2)CC1 (stereo not given),nt,1,nt,nt,-3,nt,nt,
CCOC(=O)C1=C(CC)Nc2ccccc2N=C1NC(=O)c1oc2ccccc2c1C,6,0,1,15,32,nt,nt,
NC(Cc1ccc(Cl)cc1)c1csc(Nc2ccc(C(=O)NCCCO)cn2)n1 (stereo not given),nt,-2,nt,nt,5,nt,nt,
Fc1ccc(Sc2nc(-c3ccccc3)nnc2C(F)(F)F)cc1,41*,-3,-3,112*,-10,27,nt,UPR CHOP confirm=20
Cc1cc(NC(=O)CCS(=O)(=O)c2nc(-c3ccccc3)cc(C(F)(F)F)n2)no1,138*,-6,-9,nt,12,-229,nt,UPR CHOP confirm=466*
CC(C)c1ccc(-c2cc(C(=O)N3N=C(C(F)F)CC3(O)C(F)F)c3ccccc3n2)cc1 (stereo not given),4,-4,39*,99*,-22,105*,13,
Cc1cc2nc(CN(C)C(=O)C3CCC(=O)N(C4CCCC4)C3)[nH]c2cc1C (stereo not given),nt,0,nt,nt,2,nt,nt,
Cc1ccc2nsnc2c1S(=O)(=O)N(Cc1ccco1)Cc1cc2ccc(C)c(C)c2[nH]c1=O,nt,1,nt,57,27,nt,nt,
Cc1cc2nc(-c3ccccc3Br)n(/C=C(\c3ccccc3)n3c(=O)[nH]c4ccccc43)c2cc1C,nt,1,nt,nt,0,nt,nt,
CN=C1SC(CC(=O)Nc2ccc(F)cc2F)C(=O)N1/N=C/c1ccc(OC(F)F)c(OC)c1 (stereo not given),30,0,201*,98*,15,116*,5,
NCCOc1ccc(C23CC4CC(CC(C4)C2)C3)cc1,14,-5,97*,105*,-28,-9,93*,
Cc1[nH]c2ccccc2c1N=Nc1ccccc1F,4,1,2,-11,-13,nt,nt,
CC(C)(C)n1nnnc1C(c1ccccc1)N1CCN(c2ccc(C(F)(F)F)cn2)CC1 (stereo not given),nt,0,nt,nt,nt,nt,nt,
CC(OC(=O)c1ccc2c(c1)OCO2)C(=O)NC1CCCCC1 (stereo not given),nt,1,nt,nt,4,nt,nt,
Cc1ccccc1OCc1n(CC(=O)OC2CC(C)CCC2C(C)C)c2ccccc2[n+]1C (stereo not given),7,-5,45*,108*,-20,137*,22,
SMILES,UPR CHOP act,hiPSC survival,XBP1 UPR activ,CHOP inh,H9c2 protect,CHOP inh conf,XBP1 UPR conf,others
CCOC(=O)c1cnc(-n2nc(C)cc2C)nc1NC1CCCCC1,99*,8,40*,106*,-22,117*,12,UPR CHOP confirm=34*
O=C1NN(c2ccccc2)C(=O)/C1=C/c1ccc(Sc2ccc(Cl)cc2)o1,61*,0,3,98*,-15,78*,nt,UPR CHOP confirm=43*
Cc1ccc2nc(SCC(=O)Nc3cc(C(F)(F)F)ccc3N3CCOCC3)[nH]c2c1,2,4,35*,nt,-9,10,40*,
Cc1cc(N2CCN(C)CC2)ccc1NC(=O)c1cccc(S(=O)(=O)N2CCc3ccccc3C2)c1,2,0,34*,104*,-19,-47,4,
Cc1[nH]c2ccccc2c1C1=CC(=O)C=CC1=O,nt,-2,nt,nt,-28,nt,nt,
COCCNC(=O)c1c(CS(=O)(=O)c2ccccc2)noc1C(=O)NCc1ccccc1,1,-3,-3,nt,6,nt,nt,
Oc1ccc(-c2csc(Nc3ccccn3)n2)cc1O,168*,2,9,nt,49,nt,nt,UPR CHOP confirm=130*
O=C(NCC1COc2ccccc2O1)c1cccc(S(=O)(=O)N2CCN(c3ccccc3)CC2)c1 (stereo not given),4,0,-3,nt,-10,nt,nt,
CC1CCc2cc(F)ccc2N1C(=O)CSc1nnc2c(n1)[nH]c1ccc(F)cc12 (stereo not given),2,-1,67*,101*,-12,110*,51*,
CCCS(=O)(=O)NC(=O)C1(C)CCCN(C(=O)CSc2ccccc2)C1 (stereo not given),nt,2,nt,nt,-2,nt,nt,
C[C@@H]1CN([C@@H](C)CO)C(=O)CCCn2nncc2CO[C@@H]1CN(C)S(=O)(=O)c1ccc(Oc2ccccc2)cc1,nt,0,nt,nt,-5,nt,nt,
CCOc1cccc(C(=O)Nc2cccc(-c3nnc(-c4ccc(C)cc4)o3)c2)c1,136*,-4,162*,105*,-20,103*,160*,UPR CHOP confirm=54*
Cc1cc(C(=O)OCC(=O)Nc2cccc(S(=O)(=O)N(C)C)c2)c(C)o1,2,0,-1,5,-2,nt,nt,

# Bioassay records as filed in PubChem.
